Columns and labels:
Canis familiaris [1] = assay: Unbound Cmax in beagle dog […] at 75 mg/kg, po qd administered for 14 days; type: ADME, organism-based, Canis lupus familiaris; settings: in vivo, 336 h
Summary of the method: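 Exploratory 14-day dog toxicity study with daily oral dosing. Toxicokinetic exposure is reported as the mean with male and female systemic values combined.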

Rattus norvegicus [2] = assay: Unbound Cmax in Wistar Han IGS rat at 300 mg/kg, po qd administered for 1 month; type: ADME, organism-based; settings: in vivo
Summary of the method: (§1)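 Wistar Han rats were dosed orally once daily for 14 days (exploratory, 5/sex/dose) or 1 month (toxicity, 10/sex/dose). Toxicokinetic satellite animals (3–4/sex/dose) were used, and steady-state systemic exposure is given as the mean of male and female values combined.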

Canis familiaris [3] = assay: Toxicity in beagle dog assessed as prolongation of QTc interval at 100 to 150 mg/kg, po qd administered for 25 days; type: organism-based, Canis lupus familiaris; settings: in vivo, 600 h
Rattus norvegicus [4] = assay: Toxicity in Wistar Han IGS rat assessed as foamy macrophage accumulation in lung at 500 mg/kg, po qd administered for 14 days; type: organism-based; settings: in vivo, 336 h
Summary of the method: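 Wistar Han rats, daily oral dosing for 14 days (5/sex/dose) or 1 month (10/sex/dose); microscopic findings reported as incidence by sex, plus organ weights.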

Canis familiaris [5] = assay: Toxicity in beagle dog assessed as renal tubular regeneration at 300 mg/kg, po qd administered for 14 days; type: organism-based, Canis lupus familiaris; settings: in vivo, 336 h
Rattus norvegicus [6] = assay: Unbound Cmax in Wistar Han IGS rat at 60 mg/kg, po qd administered for 1 month; type: ADME, organism-based; settings: in vivo; summary of the method: as §1
Canis familiaris [7] = assay: Toxicity in telemetered beagle dog assessed as foamy salivation at 20 mg/kg, iv administered as single bolus dose over 2 mins; type: organism-based, Canis lupus familiaris; settings: in vivo
Canis familiaris [8] = assay: Unbound AUC in beagle dog at 300 mg/kg, po qd administered for 14 days; type: ADME, organism-based, Canis lupus familiaris; settings: in vivo, 336 h
Summary of the method: (§2)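 Beagle dogs were dosed orally once daily in a 14-day exploratory study or 1-month toxicity studies. Steady-state systemic exposure over the 24 h dosing interval is reported as the mean of male and female values combined.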

Rattus norvegicus [9] = assay: Unbound Cmax in Wistar Han IGS rat at 500 mg/kg, po qd administered for 14 days; type: ADME, organism-based; settings: in vivo, 336 h; summary of the method: as §1
Rattus norvegicus [10] = assay: Unbound AUC in Wistar Han IGS rat at 30 mg/kg, po qd administered for 1 month; type: ADME, organism-based; settings: in vivo; summary of the method: as §1
[11] = Ratio of Cmax in telemetered beagle dog at 25 mg/kg administered via oral gavage measured over 24 hrs to IC50 for in vitro inhibition of dog DGAT2; type: organism-based, Canis lupus familiaris; settings: in vivo
Summary of the method: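 Telemetered Beagle dogs given single oral doses (5, 25 and 50 mg kg–1), with systolic and diastolic blood pressure and heart rate monitored after dosing. Cmax is related to the dog DGAT2 enzymatic IC50, which is the geometric mean of at least three replicates.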

[12] = Fraction unbound in dog plasma; type: ADME, cell-free, Canis lupus familiaris
[13] = Fraction unbound in rat plasma; type: ADME, cell-free
[14] = biological target: T1, Diacylglycerol O-acyltransferase 1 (Homo sapiens, UniProt O75907); assay: Inhibition of DGAT1 (unknown origin)
T1 sequence (O75907 whole entry): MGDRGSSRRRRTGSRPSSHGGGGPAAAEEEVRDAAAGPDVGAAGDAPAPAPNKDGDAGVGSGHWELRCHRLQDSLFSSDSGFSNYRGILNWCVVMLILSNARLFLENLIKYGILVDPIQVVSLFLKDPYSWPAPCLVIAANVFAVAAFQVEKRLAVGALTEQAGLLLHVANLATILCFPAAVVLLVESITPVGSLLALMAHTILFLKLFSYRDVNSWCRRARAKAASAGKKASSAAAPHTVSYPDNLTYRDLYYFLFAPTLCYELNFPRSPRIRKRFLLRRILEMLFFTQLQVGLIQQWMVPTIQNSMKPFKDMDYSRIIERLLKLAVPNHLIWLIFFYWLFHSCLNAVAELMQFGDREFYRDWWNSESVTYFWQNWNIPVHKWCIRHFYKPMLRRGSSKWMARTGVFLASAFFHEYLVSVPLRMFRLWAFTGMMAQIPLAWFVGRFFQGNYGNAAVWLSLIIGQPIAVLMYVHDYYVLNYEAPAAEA

Cytochrome P450 3A4 = Cytochrome P450 3A4 (Homo sapiens, UniProt P08684); assay: Drug metabolism in human liver microsomes assessed as fraction of CYP3A4-mediated oxidative metabolism preincubated for 5 mins followed by addition of NADPH regenerating system and measured after 2.5 to 60 mins; type: ADME
Summary of the method: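 Fractions of metabolism attributed to CYP oxidation and UGT glucuronidation were derived from human liver microsomal incubations. For the glucuronidation arm, microsomes were supplemented with the UGT cofactor UDP-glucuronic acid.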

Canis familiaris [15] = assay: Toxicity in telemetered beagle dog assessed as increase in systolic pressure at 5 mg/kg administered via oral gavage measured during 4 hrs of post dosing; type: organism-based, Canis lupus familiaris; settings: in vivo
[16] = biological target: T2, Diacylglycerol O-acyltransferase 2 (Homo sapiens, UniProt Q96PD7); assay: Inhibition of human DGAT2
T2 sequence (Q96PD7 whole entry): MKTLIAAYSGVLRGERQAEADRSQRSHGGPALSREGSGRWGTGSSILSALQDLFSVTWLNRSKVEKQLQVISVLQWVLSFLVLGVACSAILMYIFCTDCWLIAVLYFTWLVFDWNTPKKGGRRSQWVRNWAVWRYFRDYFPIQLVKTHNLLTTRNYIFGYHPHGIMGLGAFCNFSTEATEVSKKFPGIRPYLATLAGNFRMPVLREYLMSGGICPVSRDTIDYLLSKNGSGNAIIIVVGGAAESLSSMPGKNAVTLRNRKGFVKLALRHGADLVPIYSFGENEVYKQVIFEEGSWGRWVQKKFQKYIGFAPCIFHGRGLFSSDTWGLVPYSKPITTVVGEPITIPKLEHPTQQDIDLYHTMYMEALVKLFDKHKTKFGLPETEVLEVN
Summary of the method: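 IC50 against human DGAT2 in an enzymatic assay, reported as the geometric mean of at least three replicates with SEM.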

Canis familiaris [17] = assay: Unbound AUC in beagle dog at 3 mg/kg, po qd administered for 1 month; type: ADME, organism-based, Canis lupus familiaris; settings: in vivo; summary of the method: as §2

Sequence of Cytochrome P450 3A4 (P08684 whole entry): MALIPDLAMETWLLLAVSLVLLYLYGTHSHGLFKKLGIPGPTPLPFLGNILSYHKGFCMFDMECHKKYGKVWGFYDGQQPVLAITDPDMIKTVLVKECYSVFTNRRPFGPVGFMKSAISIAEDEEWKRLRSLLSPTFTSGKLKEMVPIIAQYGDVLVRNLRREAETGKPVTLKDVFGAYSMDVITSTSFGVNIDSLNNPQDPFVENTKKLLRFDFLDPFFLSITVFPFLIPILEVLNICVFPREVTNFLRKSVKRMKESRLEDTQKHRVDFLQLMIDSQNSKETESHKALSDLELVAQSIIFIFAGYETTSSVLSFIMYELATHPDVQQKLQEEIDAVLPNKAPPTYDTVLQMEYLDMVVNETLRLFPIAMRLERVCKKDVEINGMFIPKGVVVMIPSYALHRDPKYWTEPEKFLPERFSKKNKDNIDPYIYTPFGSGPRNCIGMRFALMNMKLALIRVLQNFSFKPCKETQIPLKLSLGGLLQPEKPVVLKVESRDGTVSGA

| fraction unbound [12] | fraction unbound [13] | IC50 [14] | Ratio (Cytochrome P450 3A4) | IC50 [16] | fAUC (Canis familiaris [17]) | Compound | fCmax (Canis familiaris [1]) | fCmax (Rattus norvegicus [2]) | Activity (Canis familiaris [3]) | Activity (Rattus norvegicus [4]) | Activity (Canis familiaris [5]) | fCmax (Rattus norvegicus [6]) | Activity (Canis familiaris [7]) | fAUC (Canis familiaris [8]) | fCmax (Rattus norvegicus [9]) | fAUC (Rattus norvegicus [10]) | Ratio [11] | Activity (Canis familiaris [15]) |
| --- | --- | --- | --- | --- | --- | --- | --- | --- | --- | --- | --- | --- | --- | --- | --- | --- | --- | --- |
| – | – | – | – | – | – | CS(=O)(=O)O.O=C([C@@H]1CCCN(c2ccc3nc(C4(n5cc(Cl)cn5)CC4)[nH]c3n2)C1)N1CCCC1 | 6.54 µM | 13.9 µM | Toxic | Toxic | Toxic | 5.47 µM | Non-Toxic | 78300 ng·h/mL | 18.8 µM | 4630 ng·h/mL | – | – |
| 0.12 | 0.14 | > 50000 nM | 0.61 | 20 nM | 797 ng·h/mL | C[C@@H](c1nc2ccc(N3CCC[C@@H](C(=O)N4CCCC4)C3)nc2[nH]1)n1cc(Cl)cn1 | – | – | – | – | – | – | – | – | – | – | 52 | 4 to 6 mmHg |

Source: ChEMBL document CHEMBL4261487, “Small structural changes of the imidazopyridine diacylglycerol acyltransferase 2 (DGAT2) inhibitors produce an improved safety profile” (Medchemcomm, 2017)
